Measured values published in ChEMBL document CHEMBL1127019, “(S)-N-tert-butyl-3-(4-(2-methoxyphenyl)-piperazin-1-yl)-2-phenylpropanamide [(S)-WAY-100135]: a selective antagonist at presynaptic and postsynaptic 5-HT1A receptors” (J Med Chem, 1993).

Columns and labels:
[1] = system: Rattus norvegicus; experiment: Decrease in hippocampal level of 5-HT at preinjection of 1 mg/kg, sc; assay type: functional, Hippocampus; conditions: route subcutaneous
[2] = target: Adrenergic receptor beta (Rattus norvegicus, UniProt P18090+P10608+P26255); experiment: (§1) In vitro binding affinity towards the noradrenergic beta receptor at 10 e-6 M; assay type: protein assay
Method in brief: (§2)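 Radioligand binding at the receptor site, run at 10⁻⁶ M. Reported as mean percent inhibition from at least three experiments, each performed in triplicate.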

[3] = system: Rattus norvegicus; experiment: Decrease in hippocampal level of 5-HT at preinjection of 5 mg/kg, sc; assay type: functional, Hippocampus; conditions: route subcutaneous
Method in brief: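 Microdialysis in conscious, freely moving rats. Test agent given sc, and extracellular 5-HT measured in hippocampus for up to 2.5 h after dosing. Values expressed as % of preinjection control levels.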

[4] = target: T1, 5-hydroxytryptamine receptor 1A (Rattus norvegicus, UniProt P19327); experiment: In vitro binding affinity towards the 5-hydroxytryptamine 1A receptor was evaluated
T1 sequence (P19327 whole entry): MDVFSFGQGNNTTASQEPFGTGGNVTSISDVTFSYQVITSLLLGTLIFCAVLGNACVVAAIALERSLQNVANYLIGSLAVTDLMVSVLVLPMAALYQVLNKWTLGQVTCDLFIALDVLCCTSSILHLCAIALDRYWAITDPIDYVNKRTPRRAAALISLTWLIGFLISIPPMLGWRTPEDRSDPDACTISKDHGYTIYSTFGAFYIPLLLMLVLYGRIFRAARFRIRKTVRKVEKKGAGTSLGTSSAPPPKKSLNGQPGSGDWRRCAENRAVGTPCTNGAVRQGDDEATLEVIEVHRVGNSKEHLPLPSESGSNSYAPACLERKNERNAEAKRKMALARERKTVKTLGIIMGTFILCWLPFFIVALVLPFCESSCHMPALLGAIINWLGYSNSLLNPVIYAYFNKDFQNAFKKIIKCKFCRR
Method in brief: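 Receptor binding at the 5-HT1A site, reported as IC50. Each value is the mean IC50 ± standard error of at least three experiments, each run in triplicate.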

[5] = target: 5-hydroxytryptamine receptor 1B (Rattus norvegicus) (UniProt P28564); experiment: In vitro binding affinity towards the 5-hydroxytryptamine 1B receptor at 10 e-6 M
Sequence of 5-hydroxytryptamine receptor 1B (Rattus norvegicus) (P28564 whole entry): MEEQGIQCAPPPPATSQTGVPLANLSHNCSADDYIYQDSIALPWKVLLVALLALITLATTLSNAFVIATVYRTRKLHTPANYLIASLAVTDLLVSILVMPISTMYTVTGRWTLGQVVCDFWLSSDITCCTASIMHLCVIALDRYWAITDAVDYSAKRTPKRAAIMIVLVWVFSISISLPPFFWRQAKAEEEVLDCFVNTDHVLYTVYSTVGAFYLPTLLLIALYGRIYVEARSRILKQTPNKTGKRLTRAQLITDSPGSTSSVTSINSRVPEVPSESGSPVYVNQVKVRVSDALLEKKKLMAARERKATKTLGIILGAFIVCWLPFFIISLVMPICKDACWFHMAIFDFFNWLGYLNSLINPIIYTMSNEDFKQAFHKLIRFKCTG
Method in brief: (§3)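 Radioligand binding in vitro. Values are mean percent inhibition at 10⁻⁶ M, from at least three experiments each run in triplicate.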

[6] = target: T2, 5-hydroxytryptamine receptor 2C (Rattus norvegicus) (UniProt P08909); experiment: In vitro binding affinity towards the 5-hydroxytryptamine 1C receptor at 10 e-6 M; method in brief: as §3
T2 sequence (whole entry): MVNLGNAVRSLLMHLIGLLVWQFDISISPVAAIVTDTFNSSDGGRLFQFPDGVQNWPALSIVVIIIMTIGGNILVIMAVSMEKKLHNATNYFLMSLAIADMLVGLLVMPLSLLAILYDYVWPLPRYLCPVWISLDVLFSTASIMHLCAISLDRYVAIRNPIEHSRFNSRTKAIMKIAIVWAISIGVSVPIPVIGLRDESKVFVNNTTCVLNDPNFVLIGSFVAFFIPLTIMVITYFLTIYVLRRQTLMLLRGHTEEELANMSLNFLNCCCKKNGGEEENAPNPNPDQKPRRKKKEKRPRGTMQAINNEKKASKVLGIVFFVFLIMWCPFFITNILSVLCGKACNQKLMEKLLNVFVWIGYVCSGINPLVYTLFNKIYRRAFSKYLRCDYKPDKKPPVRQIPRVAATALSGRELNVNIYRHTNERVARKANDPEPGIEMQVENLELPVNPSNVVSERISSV

[7] = target: Serotonin 2 (5-HT2) receptor (Rattus norvegicus) (UniProt P30994+P08909+P14842); experiment: (§4) In vitro binding affinity towards the 5-hydroxytryptamine 2 receptor at 10 e-6 M; assay type: protein assay; method in brief: as §3
Sequence of Serotonin 2 (5-HT2) receptor (Rattus norvegicus) (P14842 whole entry, looked up, one chain of several): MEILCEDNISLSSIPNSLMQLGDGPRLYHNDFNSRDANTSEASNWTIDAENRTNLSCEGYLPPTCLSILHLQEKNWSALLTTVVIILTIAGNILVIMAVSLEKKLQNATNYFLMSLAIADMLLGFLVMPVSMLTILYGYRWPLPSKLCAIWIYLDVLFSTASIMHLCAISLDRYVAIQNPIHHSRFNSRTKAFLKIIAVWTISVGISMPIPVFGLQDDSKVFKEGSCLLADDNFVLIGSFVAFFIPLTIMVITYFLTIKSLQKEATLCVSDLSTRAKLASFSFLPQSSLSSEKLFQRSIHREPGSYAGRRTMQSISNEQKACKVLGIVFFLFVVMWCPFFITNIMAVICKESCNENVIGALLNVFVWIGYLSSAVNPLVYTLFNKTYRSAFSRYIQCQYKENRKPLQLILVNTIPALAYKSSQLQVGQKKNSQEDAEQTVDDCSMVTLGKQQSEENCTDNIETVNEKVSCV
Sequence of Serotonin 2 (5-HT2) receptor (Rattus norvegicus) (P30994 whole entry, looked up, one chain of several): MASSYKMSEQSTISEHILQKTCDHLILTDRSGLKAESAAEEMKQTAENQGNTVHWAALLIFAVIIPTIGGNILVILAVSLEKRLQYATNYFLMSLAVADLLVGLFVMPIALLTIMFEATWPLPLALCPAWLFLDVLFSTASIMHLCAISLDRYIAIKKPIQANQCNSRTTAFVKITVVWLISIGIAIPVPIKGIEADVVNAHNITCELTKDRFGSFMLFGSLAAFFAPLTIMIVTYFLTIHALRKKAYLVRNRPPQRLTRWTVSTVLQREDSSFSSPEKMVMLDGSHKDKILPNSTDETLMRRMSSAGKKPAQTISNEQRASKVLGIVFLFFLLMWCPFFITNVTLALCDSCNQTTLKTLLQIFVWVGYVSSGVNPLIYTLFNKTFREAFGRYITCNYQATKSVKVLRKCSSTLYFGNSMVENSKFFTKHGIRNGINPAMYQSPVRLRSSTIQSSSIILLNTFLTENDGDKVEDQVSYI

[8] = target: T3, Adrenergic receptor alpha-1 (Rattus norvegicus, UniProt P15823+P23944+P43140); experiment: In vitro binding affinity towards the noradrenergic alpha-1 receptor at 10 e-6 M; assay type: protein assay; method in brief: as §3
T3 sequence (P15823 whole entry): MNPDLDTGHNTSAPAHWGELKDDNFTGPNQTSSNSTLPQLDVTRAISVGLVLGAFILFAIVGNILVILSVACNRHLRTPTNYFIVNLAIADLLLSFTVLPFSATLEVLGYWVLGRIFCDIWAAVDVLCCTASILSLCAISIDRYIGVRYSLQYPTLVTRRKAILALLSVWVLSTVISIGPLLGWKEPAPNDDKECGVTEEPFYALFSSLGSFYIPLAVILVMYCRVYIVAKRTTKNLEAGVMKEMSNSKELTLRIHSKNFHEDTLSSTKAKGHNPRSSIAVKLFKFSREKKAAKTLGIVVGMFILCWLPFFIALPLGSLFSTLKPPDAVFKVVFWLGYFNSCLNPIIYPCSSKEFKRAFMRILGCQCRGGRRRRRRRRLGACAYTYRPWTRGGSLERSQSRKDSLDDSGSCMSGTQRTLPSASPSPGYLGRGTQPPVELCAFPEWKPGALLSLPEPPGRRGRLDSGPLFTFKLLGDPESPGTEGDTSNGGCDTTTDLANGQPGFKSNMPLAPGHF
T3 sequence (P23944 whole entry): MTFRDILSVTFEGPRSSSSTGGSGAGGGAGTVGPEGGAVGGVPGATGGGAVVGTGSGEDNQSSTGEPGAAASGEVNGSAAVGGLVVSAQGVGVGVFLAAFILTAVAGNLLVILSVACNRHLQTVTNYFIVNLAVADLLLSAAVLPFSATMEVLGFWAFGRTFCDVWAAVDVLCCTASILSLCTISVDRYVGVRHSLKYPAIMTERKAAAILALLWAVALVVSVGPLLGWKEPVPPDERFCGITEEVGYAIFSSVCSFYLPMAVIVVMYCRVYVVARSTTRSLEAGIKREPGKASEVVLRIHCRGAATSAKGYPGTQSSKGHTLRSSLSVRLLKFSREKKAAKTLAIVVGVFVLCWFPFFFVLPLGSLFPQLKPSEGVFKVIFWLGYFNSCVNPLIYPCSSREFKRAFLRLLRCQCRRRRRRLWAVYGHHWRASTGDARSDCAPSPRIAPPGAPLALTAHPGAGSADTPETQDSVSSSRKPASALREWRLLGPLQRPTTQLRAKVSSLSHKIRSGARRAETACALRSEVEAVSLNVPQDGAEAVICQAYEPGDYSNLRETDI
T3 sequence (P43140 whole entry): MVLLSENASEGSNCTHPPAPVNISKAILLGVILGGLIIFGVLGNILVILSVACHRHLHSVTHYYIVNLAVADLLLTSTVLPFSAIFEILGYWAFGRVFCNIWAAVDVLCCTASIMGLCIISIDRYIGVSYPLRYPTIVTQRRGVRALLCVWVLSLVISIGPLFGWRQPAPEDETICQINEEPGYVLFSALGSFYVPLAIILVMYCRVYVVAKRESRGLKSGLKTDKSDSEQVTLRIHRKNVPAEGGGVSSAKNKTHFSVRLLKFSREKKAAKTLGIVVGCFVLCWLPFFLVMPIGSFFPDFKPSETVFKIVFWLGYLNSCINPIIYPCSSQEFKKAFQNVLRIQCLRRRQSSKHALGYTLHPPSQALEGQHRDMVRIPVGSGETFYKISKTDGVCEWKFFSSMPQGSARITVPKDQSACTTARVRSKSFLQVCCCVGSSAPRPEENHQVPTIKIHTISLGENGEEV

[9] = target: D(1A) dopamine receptor (Rattus norvegicus) (UniProt P18901); experiment: In vitro binding affinity towards the dopamine receptor D1 at 10 e-6 M; method in brief: as §3
Sequence of D(1A) dopamine receptor (Rattus norvegicus) (P18901 whole entry): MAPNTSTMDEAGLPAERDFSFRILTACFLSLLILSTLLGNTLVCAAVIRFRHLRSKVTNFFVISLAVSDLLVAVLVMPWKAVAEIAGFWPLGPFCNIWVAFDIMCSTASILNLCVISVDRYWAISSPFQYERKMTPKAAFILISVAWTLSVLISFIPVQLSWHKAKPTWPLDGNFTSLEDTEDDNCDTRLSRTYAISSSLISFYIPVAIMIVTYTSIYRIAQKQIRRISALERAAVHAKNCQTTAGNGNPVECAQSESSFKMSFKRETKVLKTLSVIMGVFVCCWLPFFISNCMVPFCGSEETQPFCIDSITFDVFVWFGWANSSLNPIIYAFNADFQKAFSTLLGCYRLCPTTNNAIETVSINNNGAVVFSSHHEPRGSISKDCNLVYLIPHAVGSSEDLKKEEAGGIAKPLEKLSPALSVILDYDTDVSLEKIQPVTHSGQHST

[10] = target: D(2) dopamine receptor (Rattus norvegicus) (UniProt P61169); experiment: In vitro binding affinity towards the dopamine receptor D2 at 10 e-6 M; method in brief: as §3
Sequence of D(2) dopamine receptor (Rattus norvegicus) (P61169 whole entry): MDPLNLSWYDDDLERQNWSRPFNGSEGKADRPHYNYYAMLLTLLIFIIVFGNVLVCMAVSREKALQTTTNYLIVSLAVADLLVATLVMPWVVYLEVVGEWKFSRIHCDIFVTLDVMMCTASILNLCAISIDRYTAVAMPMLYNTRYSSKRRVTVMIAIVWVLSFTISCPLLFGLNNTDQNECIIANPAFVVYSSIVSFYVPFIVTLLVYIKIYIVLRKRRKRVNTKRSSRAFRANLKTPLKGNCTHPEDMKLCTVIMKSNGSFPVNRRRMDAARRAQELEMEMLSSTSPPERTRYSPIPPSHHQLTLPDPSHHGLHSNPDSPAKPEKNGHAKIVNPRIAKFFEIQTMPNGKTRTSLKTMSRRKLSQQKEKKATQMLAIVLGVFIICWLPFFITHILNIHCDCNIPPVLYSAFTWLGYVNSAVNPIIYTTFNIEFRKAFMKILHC

[11] = target: Adrenergic receptor alpha-2 (Rattus norvegicus) (UniProt P22086+P19328+P22909); experiment: In vitro binding affinity towards the noradrenergic alpha-2 receptor at 10 e-6 M; assay type: protein assay; method in brief: as §3
[12] = target: Adrenergic receptor beta (Rattus norvegicus) (UniProt P18090+P10608+P26255); experiment: as §1; assay type: protein assay; method in brief: as §2
[13] = system: Rattus norvegicus; experiment: Minimum effective dose administered subcutaneously to block the effect of 8-hydroxy-DPAT; assay type: functional
Method in brief: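 Rats pretreated sc with vehicle or test agent, then given 8-OH-DPAT iv 30 min later to induce the behavioral syndrome. Groups of at least 10 rats were used, and the 8-OH-DPAT ED50 was determined by the sequential up/down method.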

[14] = target: Serotonin 2 (5-HT2) receptor (Rattus norvegicus, UniProt P30994+P08909+P14842); experiment: as §4; assay type: protein assay; method in brief: as §3
[15] = target: T3, Adrenergic receptor alpha-1; experiment: In vitro binding affinity towards the alpha-1 receptor at 10 e-6 M; assay type: protein assay; method in brief: as §3
[16] = system: Rattus norvegicus; experiment: Decrease in hippocampal level of 5-HTat preinjection of 0.1 mg/kg, sc; assay type: functional, Hippocampus; conditions: route subcutaneous
[17] = target: T3, Adrenergic receptor alpha-1; experiment: In vitro binding affinity towards the anor-adrenergic alpha-1 receptor at 10 e-6 M; assay type: protein assay; method in brief: as §3

SMILES	IC50 [4]	inhibition [5]	inhibition [6]	inhibition [9]	inhibition [10]	inhibition [11]	inhibition [12]	also measured
O=C1CC2(CCCC2)CC(=O)N1CCCCN1CCN(c2ncccn2)CC1 [BUSPIRONE]								Decrease [1]: 39.9%; IC50 [2]: > 1000 nM
COc1ccccc1N1CCN(CCN2C(=O)CC3(CCCC3)CC2=O)CC1.Cl.Cl								Decrease [3]: 37.6%
COc1ccccc1N1CCN(C[C@H](C(=O)NC(C)(C)C)c2ccccc2)CC1	437 nM	21%	14%	2%	4%	7%	7%	inhibition [7]: 13%; IC50 [8]: 2781 nM
COc1ccccc1N1CCN(C[C@@H](C(=O)NC(C)(C)C)c2ccccc2)CC1 (stereo in doubt; (R)-5)								MED [13]: 10 mg/kg
COc1ccccc1N1CCN(C[C@@H](C(=O)NC(C)(C)C)c2ccccc2)CC1 (stereo in doubt; (S)-5)								MED [13]: 1 mg/kg
COc1ccccc1N1CCN(C[C@@H](C(=O)NC(C)(C)C)c2ccccc2)CC1 [listing 1 of 2 here]	15.5 nM							IC50 [14]: 1393 nM; IC50 [15]: 1878 nM
CCCN(CCC)C1CCc2cccc(O)c2C1 (centres undefined) [8-OH-DPAT]								Decrease [16]: 19.2%
COc1ccccc1N1CCN(C[C@@H](C(=O)NC(C)(C)C)c2ccccc2)CC1 [listing 2 of 2 here]		22%	50%	22%	20%	11%	12%	
COc1ccccc1N1CCN(CC(C(=O)NC(C)(C)C)c2ccccc2)CC1 (centres undefined)	33.9 nM	27%	37%	20%	14%	10%	20%	inhibition [7]: 37%; IC50 [17]: 1491 nM; minimal effective dose ([13]; Rattus norvegicus, sc, read-out: MED): 3 mg/kg
